Screening data: PubChem BioAssay, Broad Institute
NSD2 inh – blocks human histone methyltransferase NSD2; O96028; NSD2 peptide methylation, AlphaScreen, 120 min; inhibition, % at 12.5 µM; actives 0.54% (n = 310,000); AID 743445
CDK5 inh – inhibitors of human CDK5/p35 kinase; Q00535+Q15078; Recombinant CDK5/p35, ADP-Glo luminescence, 60 min; inhibition, % at 10 µM; actives 0.01% (n = 330,000);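 active means highest replicate inhibition of at least 50% and at least 75% of replicates reaching 50%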;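 further: plate controls were DMSO neutral control for no effect and GW8510 at 10 µM for full effect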
Dyrk1A ADPGlo – inhibitors of rat Dyrk1A kinase; Q63470; ADP-Glo luminescence, NFATc1 peptide; inhibition, % at 12.5 µM; actives 0.43% (n = 310,000); AID 504441;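 further: plate controls were vehicle with enzyme for no effect and no enzyme for full effect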
dFosB act – activators of mouse delta FosB homodimer | P13346 | purified delta FosB, TAMRA-CDK5 oligo fluorescence polarization; percent of positive-control signal above neutral wells | activation, % at 25 µM | actives 0.99% (n = 340,000);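 active means mean activation above about 17%, with every replicate also reaching it, limit read from the data, passing the limit was not always enough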
SR-BI DiI-HDL act – activators of SR-BI mediated HDL lipid uptake; activation, % at 12.5 µM; CHO ldlA[mSR-BI] cells, DiI-HDL uptake fluorescence, 3 h; 100 = double the neutral-control signal; actives 0.096% (n = 320,000);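 active means mean replicate activation of at least 60% and every replicate at or above 60%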;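 further: 0% = median plate neutral-control signal and 100% = twice that signal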
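Material – SR-BI-overexpressing, LDLR-lacking CHO cells · Medium – BSA-supplemented, HEPES-buffered Ham's F12, pH 7.4 · Doses – single concentration · Times – compound with DiI-HDL co-incubation, 3 h at 37 °C · Measured by – bottom-read fluorescence, 550/595 nm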
SR-BI HDL uptake – inhibitors of mouse SR-BI mediated HDL lipid uptake. Q61009. actives 0.96% (n = 320,000). inhibition, % at 12.5 µM. ldlA[mSR-BI] CHO cells, DiI-HDL uptake fluorescence, 3 h;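 active means mean replicate inhibition of at least 70% and a set share of replicates each scoring 70 or more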;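 further: 0% = median of neutral control wells and 100% = median of positive control wells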
Target sequence (Q61009 whole entry, looked up): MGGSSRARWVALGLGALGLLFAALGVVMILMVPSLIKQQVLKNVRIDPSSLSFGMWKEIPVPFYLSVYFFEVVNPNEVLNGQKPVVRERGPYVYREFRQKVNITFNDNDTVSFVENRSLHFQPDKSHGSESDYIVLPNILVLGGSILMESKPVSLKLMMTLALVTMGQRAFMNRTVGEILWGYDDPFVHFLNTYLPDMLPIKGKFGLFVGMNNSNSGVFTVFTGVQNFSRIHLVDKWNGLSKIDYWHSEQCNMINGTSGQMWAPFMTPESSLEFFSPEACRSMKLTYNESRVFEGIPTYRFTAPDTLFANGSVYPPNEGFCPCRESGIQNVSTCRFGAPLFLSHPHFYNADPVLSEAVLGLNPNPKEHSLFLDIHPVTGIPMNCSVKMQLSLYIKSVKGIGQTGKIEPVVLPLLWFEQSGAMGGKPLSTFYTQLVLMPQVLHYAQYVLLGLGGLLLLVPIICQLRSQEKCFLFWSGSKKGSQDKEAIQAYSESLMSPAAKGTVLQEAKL
* = called active by the depositor; x = no result shown. Compounds with a hit are over-represented: about 2.5% of the library has one in this group of screens. Unless noted, no stated cut-off is given here; in the data, active means inhibition above about 50%; inactive means the rest.

SMILES	NSD2 inh	CDK5 inh	Dyrk1A ADPGlo	dFosB act	SR-BI DiI-HDL act	SR-BI HDL uptake
CCCC(=O)Nc1ccc(Cl)c(NC(=O)CC)c1	x	0	-10	-13	-14	14
O=C(NCCc1c[nH]c2ccccc12)OCc1cn(Cc2cc(F)ccc2F)nn1	1	x	x	x	x	x
COc1ccc(C(=O)NNC(=O)c2ccccn2)cc1	x	55*	49	-8	20	-20
CCN(C(=O)c1ccc2c(Cl)c3c(nc2c1)CCC3)c1ccc(C)c(C)c1	x	1	1	-16	-86	86*
CC1=N/C(=C/c2ccco2)C(=O)O1	119*	-1	x	0	25	-25
CSc1ccc(/C=N/Nc2cccc(C(=O)O)c2)cc1	99*	-2	x	-14	3	-3
CC(=O)Oc1cc(C)c(Cl)c2c(OC(C)=O)cc(C(C)=O)c(O)c12	1	x	x	x	x	x
CCS(=O)(=O)c1ccc(O)c(NC(=O)Nc2ccccc2OC)c1	0	4	14	1	8	-8
COc1cccc(CC2(CO)CCCN(Cc3ccc4c(c3)OCCO4)C2)c1 (centres undefined)	4	0	-5	-11	8	-8
CCc1ccc(C(=O)C(C)OC(=O)Cc2n[nH]c(=O)c3ccccc23)cc1 (centres undefined)	1	1	3	-18	13	-13
Clc1ccc(-c2csc(N/N=C/c3ccc4c(c3)OCO4)n2)cc1	-3	1	-3	-6	-109	109*
COc1cc2c(cc1OC)-c1cc(Nc3cccc(F)c3)nc(=O)n1CC2	1	0	-2	-21	-7	7
COc1ccc(/C=C(/NC(=O)c2ccccc2)C(=O)N/N=C/c2sccc2C)cc1	0	-2	6	0	-78	78*
Cc1ccc(C)c(NC(=O)CSc2nnc(-c3ccccc3C)o2)c1	-1	4	2	13	2	-2
Cc1ccc(/C=C/C(=O)Nc2ccc([N+](=O)[O-])cc2)o1	x	2	-1	-3	-75	75*
O=C(CSc1ccc(Cl)cc1)Nc1cccc(-c2nc3ncccc3o2)c1	0	-1	8	-35	-13	13
CN(CC(=O)Nc1ccc(Cl)c(Cl)c1)C(=O)C1CCCC1	-2	0	-4	-1	67*	-67
O=C1CC(C(=O)Nc2ccc(Br)cc2)S/C(=N\N=C\c2ccco2)N1 (centres undefined)	0	1	-4	15	2	-2
COc1ccc2[nH]c3c(=O)n(CCCC(=O)NC4CCCCC4C)c(=S)[nH]c3c2c1 (centres undefined)	-2	0	-1	52*	-5	5
COc1ccccc1C(=O)COC(=O)c1cccc(-n2cnnn2)c1	0	0	x	-1	-16	16
CN(C)C(=O)CCc1ccc2c3c([nH]c2c1)[C@]1(C)[C@@H](C(=O)N2CCOCC2)C[C@H](CC(=O)NCc2cccc(C(F)(F)F)c2)C(=O)N1CC3	x	-5	1	-15	-12	12
O=C(c1ccc(S(=O)(=O)NCc2ccco2)cc1)N1CCN(c2ccc(F)cc2)CC1	-2	1	x	-9	-27	27
O=C(N/N=C/C=C/c1ccccc1)c1cnccn1	0	-4	-5	-1	240*	-240
N/C(=N\O)c1cn(Cc2ccccc2Cl)c2ccccc12	3	-1	11	-4	-7	7
CC[C@H](C)Cc1cn([C@@H](CCCN=C(NC(=O)OC(C)(C)C)NC(=O)OC(C)(C)C)C(=O)NCCCCCCCCCCC(=O)N2CCN(C(=O)OC(C)(C)C)CC2)nn1	x	0	-2	33*	-14	14
SMILES	NSD2 inh	CDK5 inh	Dyrk1A ADPGlo	dFosB act	SR-BI DiI-HDL act	SR-BI HDL uptake
COc1cc(OC)cc(-c2c(-c3ccc(F)cc3)c3cc(-c4cccc5[nH]ccc45)ccc3n2C)c1	x	0	2	3	-26	26
CCOc1ccccc1NC(=O)c1ccccc1-c1ccccc1	-4	0	7	-5	-26	26
CNc1cc(-c2ccc(OC)nc2)ncn1	5	x	x	x	x	x
CCC(CC)C(=O)Nc1nc(-c2ccc3c(c2)CCN3C(=O)C2CC2)c(C)s1	0	0	8	8	-59	59
O=C(N/N=C/c1cc(O)ccc1Br)c1cccnc1	1	1	2	-13	-77	77*
CCC(=O)Nc1ccc(Cl)c(NC(=O)c2ccc(Br)o2)c1	2	-1	-1	-16	x	76*
COc1cc(NC(=O)c2ccccc2F)ccc1NC(=O)c1ccccc1Cl	-1	3	-5	-11	-93	93*
C[C@H](CO)N1C[C@H](C)[C@H](CN(C)Cc2ccccc2)Oc2c(NC(=O)Nc3ccc(F)cc3)cccc2C1=O	x	2	17	-8	7	-7
COc1ccc(-n2c(SCC(=O)Nc3cc(C)on3)nc3c([nH]c4ccccc43)c2=O)cc1OC	0	0	2	25*	-3	3
C(=C\c1nccc2c1[nH]c1ccccc12)/c1ccccc1	-13	-1	43	42*	-59	59
COC(=O)c1c(-c2ccsc2)sc2ccc(-c3cc(OC)c(OC)c(OC)c3)cc12	x	0	-8	-6	-75	75*
COc1cc2c(cc1NC(=O)C(Cl)Cl)-c1ccc(NC(=O)C(Cl)Cl)cc1C2	1	-1	2	-25	-83	83*
COc1cc2cccc(OC)c(=O)c2c(O)c1OC	0	-1	4	10	0	0
Fc1cccc(CSc2ncnc3c2ncn3C2CCCCO2)c1 (centres undefined)	1	1	-7	-15	-10	10
CCOc1ccccc1NC(=O)c1cc(-c2cc(OC)c(OC)c(OC)c2)nc2ccccc12	-8	1	-3	-11	-72	72*
COc1ccc(CNC[C@@H](CCCCN(C)Cc2ccc(OC)cc2)N2C[C@H](c3ccccc3)N(CCc3ccc(Cl)c(Cl)c3)C(=O)C2=O)cc1	x	0	8	46*	21	-21
COc1ccc(CNC(=O)c2nnn(Cc3ccc(OC)cc3)c2N)cc1	x	-1	x	2	3	-3
CCOc1ccc(Nc2c3ccccc3nc3ccccc23)cc1	x	1	x	86*	x	x
CCN(CC)C(=O)/C(=C/c1ccc2c(c1)OCO2)NC(=O)c1ccc(Br)cc1	2	1	2	-8	-75	75*
CC(C)(C)[C@@H]1CCC(=O)N(CC[C@H](Sc2ccc(Br)cc2)c2ccccc2)CC1	x	-7	9	-4	-82	82*
C#CCOCCOCCOCCNc1nc(N2CCN(C(=O)[C@H]([C@@H](C)CC)n3cc([C@@H](N)Cc4ccc(O)cc4)nn3)CC2)nc(N2CCN(C(=O)[C@H](Cc3cc4ccccc4[nH]3)n3cc([C@@H](N)CC(C)C)nn3)CC2)n1	x	2	10	23*	41	-41
O=C(COc1cccc2cccnc12)N/N=C/c1ccc(O)cc1	-3	0	28	19*	-4	4
CCN(CC)S(=O)(=O)c1ccc(NC(=O)c2ccc(Cl)nc2)cc1	4	-2	8	-10	-76	76*
CCN(CC)S(=O)(=O)c1ccc2c(c1)N(CC(=O)NCCc1ccc(S(N)(=O)=O)cc1)C(=O)CO2	1	0	2	0	11	-11
